Assays:
[1] = system: Radical scavenging activity; test: Antioxidant activity assessed as DPPH radical scavenging activity; type: functional
In short: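 Test compounds at a series of concentrations in DMSO/chloroform/methanol (1:8:4), mixed 1:1 (v/v) with 0.2 mM DPPH and incubated 30 min at 25 °C. Absorbance read at 520 nm from 0 s and every 300 s until plateau. Run in triplicate.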

[2] = Antioxidant activity assessed as Trolox equivalents of 0.001 mmol/L solution by ORAC assay; type: functional
[3] = Antioxidant activity assessed as Trolox equivalents of 1 mmol/L solution by FRAP assay; type: functional
In short: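 FRAP reagent made daily from 300 mmol l⁻¹ acetate buffer (pH 3.6), 10 mmol l⁻¹ TPTZ and 20 mmol l⁻¹ FeCl3 (10:1:1). Trolox calibration 50–1000 μmol l⁻¹. Result given as Trolox equivalents of a 1 mmol l⁻¹ solution. Run in triplicate.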

[4] = system: tyrosinase (Agaricus bisporus); test: Inhibition of mushroom tyrosinase using L-DOPA substrate at 10 uM
[5] = system: tyrosinase (Agaricus bisporus); test: Inhibition of mushroom tyrosinase using L-DOPA substrate at 100 uM
[6] = system: tyrosinase (Agaricus bisporus); test: Inhibition of mushroom tyrosinase using L-DOPA substrate at 1000 uM
[7] = Antioxidant activity assessed as Trolox equivalents of 0.01 mmol/L solution by ORAC assay; type: functional

IC50 [1] | inhibition [4] | inhibition [5] | inhibition [6] | SMILES | Activity [2] | Activity [3] | Activity [7]
60.4 µM | 32.1% | 73.3% | 80.6% | CCCCC/C=C\C/C=C\CCCCCCCC(=O)OC[C@H]1O[C@@H](Oc2c(-c3ccc(O)c(O)c3)oc3cc(O)cc(O)c3c2=O)[C@H](O)[C@@H](O)[C@@H]1O | 491 µmol/L | 340 µmol/L | –
17.9 µM | – | – | – | O=c1c(O[C@@H]2O[C@H](CO)[C@@H](O)[C@H](O)[C@H]2O)c(-c2ccc(O)c(O)c2)oc2cc(O)cc(O)c12 [ISOQUERCETIN] | 473 µmol/L | 1500 µmol/L | –
97.9 µM | 55.8% | 78.8% | 85.5% | CC/C=C\C/C=C\C/C=C\CCCCCCCC(=O)OC[C@H]1O[C@@H](Oc2c(-c3ccc(O)c(O)c3)oc3cc(O)cc(O)c3c2=O)[C@H](O)[C@@H](O)[C@@H]1O | 490 µmol/L | 614 µmol/L | –
1490 µM | – | – | – | O=C(CCc1ccc(O)cc1)c1c(O)cc(O)cc1O[C@@H]1O[C@H](CO)[C@@H](O)[C@H](O)[C@H]1O [PHLORIZIN] | – | – | 120 µmol/L
42 µM | – | – | – | CCCCCCCCCCCCCCCCCC(=O)OC[C@H]1O[C@@H](Oc2c(-c3ccc(O)c(O)c3)oc3cc(O)cc(O)c3c2=O)[C@H](O)[C@@H](O)[C@@H]1O | 310 µmol/L | 622 µmol/L | –
38.2 µM | 38.9% | 47.5% | 62.4% | CCCCCCCC/C=C\CCCCCCCC(=O)OC[C@H]1O[C@@H](Oc2c(-c3ccc(O)c(O)c3)oc3cc(O)cc(O)c3c2=O)[C@H](O)[C@@H](O)[C@@H]1O | 265 µmol/L | 536 µmol/L | –

— ChEMBL document CHEMBL2311261, “Biocatalytic synthesis, structural elucidation, antioxidant capacity and tyrosinase inhibition activity of long chain fatty acid acylated derivatives of phloridzin and isoquercitrin” (Bioorg Med Chem, 2013)
